The values below come from PubChem BioAssay AID504383 (The Scripps Research Institute Molecular Screening Center, 2011).

Screen size: about 2,500 compounds; about 1,200 (48%) were called active.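 The calls were made as follows: active = mean activation above the low control average plus 3 SD, as set in the primary screen (cut at about 12% in these data); inactive = the rest.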 The set was probably picked from earlier hits. The list shows a part of the results.

In the assay the target is Troponin I, cardiac muscle (Homo sapiens) + Troponin T, cardiac muscle (Homo sapiens) + Troponin C, slow skeletal and cardiac muscles (Homo sapiens) (UniProt P19429+P45379+P63316). Briefly: cardiac RTF calcium sensitivity activators, confirmation, biochemical, IANBD-TnC fluorescence, triplicate (AID 504383).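 Also: 0% = DMSO at 0.472 mM calcium and 100% = DMSO at 2.9 mM calcium.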 The settings on record: IANBD-labeled cardiac RTF, Ca2+ sensitivity fluorescence; at 7.2 µM; stronger effect = higher value; scaled from EC20 to saturating calcium; tested at EC20 calcium, 0.472 mM. A digest of the protocol:
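Test system: labelled regulated thin filament protein complex. Dosing: single nominal compound dose of 7.2 µM. Benchmarks: EC20 and EC100 calcium wells. Read-out basis: fluorescence gain scaled between EC20 and EC100 calcium controls. Probe or stimulus: submaximal calcium at 0.472 mM (EC20). Technique: fluorescence. Times: 15 min compound exposure, 25 °C.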
Take `COc1ccc(Sc2ccc(-c3nc4cnccn4c3NC3CCCCC3)cc2OC)cc1`: the activation was 3.89% (inactive).

`Cc1ncn(C23CC4CC(CC(C4)C2)C3)n1`: the activation is 4.82% (inactive). As for `Cc1ccc([C@@H]2C3COCC=C3C(C#N)=C(N)C2(C#N)C#N)o1` (stereo not given in full), the activation was 13.5% (active). For the compound `COc1ccc(C(=O)O)cc1S(=O)(=O)NCCc1ccccn1`, the activation was 5.17% (inactive).

On to `COc1ccc(N2C(=O)C3C(C2=O)C(C(=O)c2ccc(Cl)cc2)N2CCCC32)cc1` (stereo not given), for which the activation is 8.37% (inactive). On to `COc1ccc(-n2nc3c(N4CCC(C(=O)NCc5ccco5)CC4)nnc(C)c3c2C)cc1`, for which the activation is 4.51% (inactive).

In the case of `CCOC(=O)N1CCC(Nc2cccc(SC)c2)CC1`, the activation is 246% (active). For `O=c1cc2oc3cc(O)c(O)cc3c(-c3ccccc3O)c-2cc1O`, the activation was 16.1% (active). On to `COC(=O)c1c(-c2ccc(OC)c(OC)c2)csc1N`, for which the activation was 13% (active). `CCN(CC(=O)Nc1ccccc1C(F)(F)F)C(=O)c1ccc(-n2nc(C)c(CCC(=O)OC)c2C)cc1`: the activation is 29.8% (active). As to `CN(C)c1ccc(/C=C/c2cc[n+](C)cc2)cc1`, the activation is 28.1% (active). Take `COCCNC(=O)c1c(CS(=O)(=O)c2ccccc2)noc1C(=O)NCc1ccccc1`: the activation was -1.16% (inactive).

Regarding `CCOC(=O)C1=C(C)N=c2s/c(=C/c3ccc(OCC(=O)O)cc3)c(=O)n2C1c1ccc(SC)cc1` (stereo not given), the activation is 5.43% (inactive). As to `COc1ccc(OC)c(C2C3CN(C(C)C)CC=C3C(C#N)=C(N)C2(C#N)C#N)c1` (stereo not given), the activation was 17.8% (active). Turning to `CCCCCn1nc(-c2ccccc2)c2nc3ccccc3nc21`, the activation is 54.7% (active). For the compound `CN(C)c1ccc(/C=C/c2nc3ccccc3c(=O)n2CCO)cc1`, the activation was 398% (active). As for `COc1ccc(/C=N/NC(=O)c2cccnc2)cc1CN1CCOCC1`, the activation was 36.1% (active). The value for `COc1ccccc1NC(=O)/C=C/C(=O)O` was 9.02% (inactive); that for `CC1C2(C)OC(=N)C(C#N)(C(C)O2)C1(C#N)C#N` (stereo not given) was 13.7% (active). With `CN1CCN(S(=O)(=O)c2cccc(C(=O)Oc3cccc(Br)c3)c2)CC1`, the activation was 11.4% (inactive).

Take `O=C1c2cccc3c(O)ccc(c23)C(=O)N1Cc1ccccc1`: the activation was 33.7% (active). With `COc1cc(NC(=O)[C@@H]2CCCN2S(=O)(=O)c2cccc3cccnc23)cc(OC)c1OC`, the activation was 7.77% (inactive).

Take `CCOC(=O)N1CCN(C(=S)Nc2ccccc2C)CC1`: the activation is 32.7% (active). Regarding `CCOC(=O)Cn1c(=O)c(-c2cc(Br)ccc2N)nc2ccccc21`, the activation is 16.6% (active). Turning to `Cc1ccc(N=C2NC(=O)/C(=C/c3cccnc3)S2)cc1C`, the activation is 3.85% (inactive). Turning to `CCn1c(O)c(/C=N/N=C/c2ccc(OC)cc2)c2cc(C3=NNC(=O)CC3)ccc21`, the activation was 20.9% (active). `Clc1ccc(-n2cc(-c3ccc(Br)cc3)[n+]3c2CCCCC3)cc1`: the activation is 0.54% (inactive). Next, `COc1ccc(C(=O)Nc2ccccc2-c2ccccc2)cc1Cl`: 11% (inactive); `CN(C)CCNC(=O)c1c(CSc2ccc(Cl)cc2)noc1C(=O)NCc1ccccc1`: 13.1% (active); `Cc1ccc2c(c1)N(CC(=O)N1CCCc3ccccc31)C(=O)C(C)O2` (stereo not given): 21.6% (active).

Consider `CN(C)NC(=O)c1ccc([N+](=O)[O-])s1`, for which the activation was 31.3% (active). Turning to `CCOc1ccc(C2C(C#N)=C(N)SC(N)=C2C#N)c(OCC)c1`, the activation was 10% (inactive).

With `C=CCn1c(COc2cccc(C)c2)nnc1SCn1nnc2ccccc2c1=O`, the activation was 5.98% (inactive). Regarding `Nc1ccn([C@H]2C[C@H](O)[C@@H](CO)O2)c(=O)n1`, the activation was 11.1% (inactive). As to `COc1ccc(/C=C2\SC(=O)NC2=S)cc1OC`, the activation is 7.81% (inactive).

As to `COC(=O)[C@@H]1C[C@@]2(O)[C@H](O)[C@H](O)[C@H](O)C[C@H]2N1C/C=C/c1ccccc1`, the activation was 6.57% (inactive).

As for `O=C(NCc1csc2ccccc12)Nc1cc(Cl)cc(Cl)c1`, the activation was 7.6% (inactive). As for `CCOC(=O)C(C)(C)Sc1nc2c(cnn2-c2ccc(Cl)cc2)c(=O)[nH]1`, the activation was 185% (active). Consider `COC(=O)CNC(=O)COC(=O)c1cc(F)c(F)cc1Cl`, for which the activation is 7.53% (inactive).

In the case of `C=CCN1C(=O)/C(=C\C=C2\N(C)c3ccccc3C2(C)C)SC1=S`, the activation is 3.44% (inactive). The value for `Cc1cc(NC(=O)COC(=O)C(Cc2ccccc2)NC(=O)c2ccco2)no1` (stereo not given) was 39.2% (active); that for `COc1cccc2c1C(=O)c1c(O)c3c(c(O)c1C2=O)CC(O)(C(C)=O)CC3OC1CC(N(C)C)C(O)C(C)O1` (stereo not given) was 6.16% (inactive). Next, `CCOc1ccc(C2CC(c3c(O)c4ccccc4oc3=O)=NN2c2ccccc2)cc1OC` (stereo not given): 22.3% (active); `CCN1CCN(c2c(/C=C3\SC(=S)N(Cc4ccco4)C3=O)c(C)c(C#N)c(=O)n2C)CC1`: 4.2% (inactive); `O=C(CCC1CCCN(C(=O)C2=CCCC2)C1)N1CCN(c2ccccn2)CC1` (stereo not given): 4.61% (inactive). The value for `O=C(Nc1ccccc1F)C(=Cc1sc(N2CCOCC2)nc1-c1ccccc1)C(=O)Nc1ccccc1F` was -0.07% (inactive); that for `CC1(C)NC(=O)N(CCCCOc2ccc(Cl)cc2)C1=O` was 0.92% (inactive). Regarding `COc1cc(OC)c(-c2c3cc(O)c(=O)cc-3oc3cc(O)c(O)cc23)cc1OC`, the activation was 19.3% (active). Regarding `O=C(Cc1ccc(NC(=O)C2CCCN(C(=O)C3CCCCC3)C2)cc1)Nc1cccc(C(=O)N2CCCC2)c1` (stereo not given), the activation is 13.2% (active).

For the compound `Cc1ccc2oc3c(SCc4nc5ccccc5[nH]4)nc(C)nc3c2c1`, the activation was 21.2% (active). In the case of `Cc1ccc(N2CN(Cc3cccnc3)CNC2=S)cc1`, the activation is 13.6% (active). The value for `CC/C(=C/c1sc2ccccc2[n+]1CC)SC` was 2.73% (inactive); that for `CSc1ccc(Cl)c(C(=O)NNC(=O)c2csc(N3CCOCC3)n2)c1` was 9.67% (inactive).

As for `Cc1ccc(C2C3CN(C(C)C)CC=C3C(C#N)=C(N)C2(C#N)C#N)cc1` (stereo not given), the activation was 9.22% (inactive).

Turning to `Cc1cc2cc(C=C(C#N)C#N)c(Cl)nc2cc1C`, the activation is 1.28% (inactive).

As to `CCN(CC)C(=S)SCC(=O)c1c(C)[nH]c2ccccc12`, the activation was 27% (active).

With `O=C1C(=Cc2ccco2)CCCC1=Cc1ccco1`, the activation was 93.5% (active).

Take `COc1ccc(CN2CNc3c(c(=O)n(C)c(=O)n3C)C2)cc1`: the activation was 14.9% (active).

In the case of `O=S(=O)(/C=C/c1ccccc1)N1CCc2ccccc2C1`, the activation was 11.1% (inactive). Consider `CC(=O)NC(Cc1ccc(F)c(F)c1)C(=O)NC1CCN(S(=O)(=O)c2ccc(C)cc2)CC1` (stereo not given), for which the activation is 6.59% (inactive).
